Assay results published in ChEMBL document CHEMBL3120065, “Antifungal ether diglycosides from Matayba guianensis Aublet” (Bioorg Med Chem Lett, 2014).
≈ marks a conversion by molar mass, not a printed value.

Columns and labels:
[1] = tested on: PBMC; assay: Cytotoxicity against human PBMC assessed as cell viability after 72 hrs by MTT assay; type: cell-based
Outline: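 Normal proliferating human peripheral blood mononuclear cells exposed to compound for 72 h; viability read by MTT; result given as IC50.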

[2] = tested on: Candida parapsilosis; assay: Antifungal activity against Candida parapsilosis ATCC 22019 assessed as growth inhibition by microdliution method; type: functional; settings: Lodderomyces parapsilosis
[3] = Selectivity index, ratio of IC50 for human PBMC to MIC for Candida parapsilosis ATCC 22019
[4] = tested on: Plasmodium falciparum; assay: Antiplasmodial activity against Plasmodium falciparum assessed as growth inhibition; type: functional, organism-based

Row | SMILES | IC50 [1] | MIC [2] | Selectivity Index [3] | IC50 [4]
1 | CCCCCCCCCCCCCCCCO[C@@H]1O[C@H](CO)[C@@H](O)[C@H](O)[C@H]1O[C@@H]1O[C@@H](C)[C@H](OC(C)=O)[C@@H](O)[C@H]1OC(C)=O | > 39.4 µM | 6.31 µM | – | –
2 | CCCCCCCCCCCCCCCCO[C@@H]1O[C@H](CO)[C@@H](O)[C@H](O)[C@H]1O[C@@H]1O[C@@H](C)[C@H](OC(C)=O)[C@@H](OC(C)=O)[C@H]1O | > 39.4 µM | 3.15 µM | 12.5 | –
3 | CCCCCCCCCCCCCCCCO[C@@H]1O[C@H](CO)[C@@H](O)[C@H](O)[C@H]1O[C@@H]1O[C@@H](C)[C@H](OC(C)=O)[C@@H](OC(C)=O)[C@H]1OC(C)=O | 25.4 µM | 189 µM | – | –
4 | CCCCCCCCCCCCCCCCO[C@@H]1O[C@H](COC(=O)CCCCCCCCCCCCCCC)[C@@H](O)[C@H](O)[C@H]1O[C@@H]1O[C@@H](C)[C@H](OC(C)=O)[C@@H](OC(C)=O)[C@H]1OC(C)=O | – | – | – | 4.7 µg/mL (≈ 5.14 µM)
5 | CCCCCCCCCCCCCCCCO[C@@H]1O[C@H](COC(C)=O)[C@@H](OC(C)=O)[C@H](O)[C@H]1O[C@@H]1O[C@@H](C)[C@H](OC(C)=O)[C@@H](OC(C)=O)[C@H]1OC(C)=O | – | – | – | 7.1 µg/mL (≈ 9.33 µM)
6 | CCCCCCCCCCCCCCCCO[C@@H]1O[C@H](COC(C)=O)[C@@H](O)[C@H](OC(C)=O)[C@H]1O[C@@H]1O[C@@H](C)[C@H](OC(C)=O)[C@@H](OC(C)=O)[C@H]1OC(C)=O | – | – | – | 13 µg/mL (≈ 17.1 µM)
7 | CCCCCCCCCCCCCCCCO[C@@H]1O[C@H](COC(C)=O)[C@@H](O)[C@H](O)[C@H]1O[C@@H]1O[C@@H](C)[C@H](OC(C)=O)[C@@H](OC(C)=O)[C@H]1OC(C)=O | – | – | – | 15.7 µg/mL (≈ 21.8 µM)
8 | C[C@@H]1[C@H](O)[C@@H](C)/C=C/C=C/C=C/C=C/C=C/C=C/C=C/[C@H](O[C@@H]2O[C@H](C)[C@@H](O)[C@H](N)[C@@H]2O)C[C@@H]2O[C@](O)(C[C@@H](O)C[C@@H](O)[C@H](O)CC[C@@H](O)C[C@@H](O)CC(=O)O[C@H]1C)C[C@H](O)[C@H]2C(=O)O [AMPHOTERICIN B] | > 5.41 µM | 4.33 µM | – | –
9 | COc1cccc2c1C(=O)c1c(O)c3c(c(O)c1C2=O)C[C@@](O)(C(=O)CO)C[C@@H]3O[C@H]1C[C@H](N)[C@H](O)[C@H](C)O1 [DOXORUBICIN] | 1.7 µM | – | – | –
10 | OC(Cn1cncn1)(Cn1cncn1)c1ccc(F)cc1F [FLUCONAZOLE] | > 16.3 µM | 0.2 µM | – | –
11 | CCC(C)n1ncn(-c2ccc(N3CCN(c4ccc(OCC5COC(Cn6cncn6)(c6ccc(Cl)cc6Cl)O5)cc4)CC3)cc2)c1=O (stereo not drawn) [ITRACONAZOLE] | 1.53 µM | 0.71 µM | – | –
